The source of these data is ChEMBL document CHEMBL1154371, “Cytotoxic xanthone constituents of the stem bark of Garcinia mangostana (mangosteen)” (J Nat Prod, 2009).

Assay [1] relates to HT-29. Description: Cytotoxicity against human HT-29 cells. The note with it: read-out: ED50 (the source's name). Type of assay: functional. The method, boiled down: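 HT-29 human colon cancer cells. Camptothecin was the positive control. Cytotoxic potency is given as ED50.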
Assay [2] addresses T1, Nuclear factor NF-kappa-B p105 subunit (Homo sapiens, UniProt P19838).
T1 sequence (P19838 whole entry): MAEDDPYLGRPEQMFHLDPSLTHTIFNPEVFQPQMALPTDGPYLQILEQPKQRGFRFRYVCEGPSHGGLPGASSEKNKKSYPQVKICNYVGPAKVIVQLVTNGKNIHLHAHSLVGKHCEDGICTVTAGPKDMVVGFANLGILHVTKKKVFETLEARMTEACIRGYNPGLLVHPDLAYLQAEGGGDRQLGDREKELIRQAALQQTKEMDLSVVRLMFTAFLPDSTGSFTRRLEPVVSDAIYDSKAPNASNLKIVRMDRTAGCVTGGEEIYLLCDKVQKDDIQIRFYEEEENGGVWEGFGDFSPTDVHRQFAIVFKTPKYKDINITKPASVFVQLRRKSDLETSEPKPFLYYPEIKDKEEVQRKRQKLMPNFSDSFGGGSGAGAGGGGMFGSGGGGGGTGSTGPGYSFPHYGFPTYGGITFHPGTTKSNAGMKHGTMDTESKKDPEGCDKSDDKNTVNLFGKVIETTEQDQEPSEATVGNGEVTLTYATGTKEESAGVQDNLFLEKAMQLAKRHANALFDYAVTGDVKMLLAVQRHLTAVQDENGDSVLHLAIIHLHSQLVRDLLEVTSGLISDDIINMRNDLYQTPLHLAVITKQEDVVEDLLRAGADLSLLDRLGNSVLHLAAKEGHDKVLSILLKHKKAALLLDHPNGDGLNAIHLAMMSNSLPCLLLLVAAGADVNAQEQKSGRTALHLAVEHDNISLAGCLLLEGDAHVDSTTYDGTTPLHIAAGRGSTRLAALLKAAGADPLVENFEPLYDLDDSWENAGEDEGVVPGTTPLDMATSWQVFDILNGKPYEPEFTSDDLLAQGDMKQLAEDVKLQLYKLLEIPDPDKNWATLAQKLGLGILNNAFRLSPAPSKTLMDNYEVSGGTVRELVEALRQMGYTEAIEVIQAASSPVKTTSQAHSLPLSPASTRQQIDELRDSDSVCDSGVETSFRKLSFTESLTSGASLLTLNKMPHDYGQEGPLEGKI
In words: Inhibition of p50 after 1 hr by ELISA.

Another assay has as its target Transcription factor p65 (Homo sapiens, UniProt Q04206). Description: Inhibition of nuclear factor NF-kappa-B p65 subunit after 1 hr by ELISA. In general terms: An ELISA detects its analyte on a solid surface through an enzyme-linked reagent.
Another assay deals with MCF7. In words: Growth inhibition of human MCF7 cells implanted at intraperitoneal compartment of NCr nu/nu mouse at 2.5 mg/kg to 20 mg/kg by hollow fiber assay. Type of assay: functional, organism-based.
The next assay has as its system LNCaP. Description: Growth inhibition of human LNCAP cells implanted at intraperitoneal compartment of NCr nu/nu mouse at 2.5 mg/kg to 20 mg/kg by hollow fiber assay. Type of assay: functional, organism-based. The method, boiled down: (§1)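 Cells were loaded into hollow fibers and implanted at the intraperitoneal site of mice. Compound was given at 2.5, 5, 10 and 20 mg/kg. Paclitaxel at 20 mg/kg was the positive control.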

In assay [3] the test system is HT-29. In words: Growth inhibition of human HT-29 cells implanted at intraperitoneal compartment of NCr nu/nu mouse at 2.5 mg/kg to 20 mg/kg by hollow fiber assay. Type of assay: functional, organism-based. The method, boiled down:
as §1

Activity calls are given as the source filed them. The calls are words filed in the database; no cut-off is given here.

As a reminder, the IC50 is the concentration at which inhibition is half-maximal. Higher therefore signals a need for much substance.

Chain of Transcription factor p65 (Q04206 whole entry): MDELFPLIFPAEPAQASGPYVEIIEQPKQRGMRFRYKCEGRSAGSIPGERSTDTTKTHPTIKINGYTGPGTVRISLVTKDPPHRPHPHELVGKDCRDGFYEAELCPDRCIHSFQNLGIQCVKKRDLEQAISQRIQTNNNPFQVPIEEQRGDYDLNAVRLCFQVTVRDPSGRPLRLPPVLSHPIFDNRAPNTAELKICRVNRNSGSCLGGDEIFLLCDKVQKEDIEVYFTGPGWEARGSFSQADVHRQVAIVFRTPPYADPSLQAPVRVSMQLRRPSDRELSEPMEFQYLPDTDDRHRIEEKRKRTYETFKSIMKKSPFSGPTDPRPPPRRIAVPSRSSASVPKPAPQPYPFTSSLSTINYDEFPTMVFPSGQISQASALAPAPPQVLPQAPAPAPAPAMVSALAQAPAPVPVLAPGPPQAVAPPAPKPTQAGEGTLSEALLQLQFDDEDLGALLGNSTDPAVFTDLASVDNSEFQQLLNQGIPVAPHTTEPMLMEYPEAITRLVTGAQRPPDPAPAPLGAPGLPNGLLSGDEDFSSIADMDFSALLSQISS

As for `COc1c(O)cc2oc3cc4c(c(O)c3c(=O)c2c1CC=C(C)C)C[C@H](C(C)(C)O)O4`, in the assay with HT-29 [1], the EC50 was > 10 µM.

For the compound `COc1cc2oc3cc(O)c(OC)c(CC=C(C)C)c3c(=O)c2c(O)c1CC=C(C)C`, the IC50 in assay [2] amounted to 7.5 µM; against Transcription factor p65, 12.1 µM. In addition, the EC50 with HT-29 [1] was 1.7 µM.

As to `COc1c(O)cc2oc3cc4c(c(O)c3c(=O)c2c1CC=C(C)C)C=CC(C)(C)O4` [MANGOSTANIN], the IC50 (in assay [2]; at Transcription factor p65) was > 20 µM each time. Moreover, the EC50 in the assay with HT-29 [1] came to 9.1 µM.

In the case of `CC[C@@]1(O)C(=O)OCc2c1cc1n(c2=O)Cc2cc3ccccc3nc2-1` [CAMPTOTHECIN], the EC50 with HT-29 [1] turned out to be 0.06 µM.

For the compound `CC(C)=CCc1c(O)c(CC=C(C)C)c2oc3c(O)cccc3c(=O)c2c1O` [8-DEOXYGARTANIN], the IC50 is > 20 µM in assay [2] and 11.3 µM at Transcription factor p65. The EC50 in the assay on HT-29 [1] was > 10 µM.

On to `COc1c(O)cc2oc3cc4c(c(O)c3c(=O)c2c1CC=C(C)C)[C@@H](c1c(O)c(CC=C(C)C)c(O)c2c(=O)c3c(CC=C(C)C)c(OC)c(O)cc3oc12)[C@H](C(C)(C)O)O4` [CRATOXYXANTHONE], for which the IC50 (in assay [2]; at Transcription factor p65) was > 20 µM throughout.

Take `COc1c(O)cc2oc3cc(O)c4c(c3c(=O)c2c1CC=C(C)C)OC(C)(C)C(O)C4` (stereo not given): the IC50 (in assay [2]; at Transcription factor p65) was > 20 µM throughout.

Consider `COc1c(O)cc2oc3cc4c(c(O)c3c(=O)c2c1CC=C(C)C)CCC(C)(C)O4`, for which the EC50 in the assay with HT-29 [1] came out at 4.9 µM.

In the case of `COc1c(O)cc2oc3cc(O)c(CC=C(C)C)c(O)c3c(=O)c2c1CC=C(C)C` [MANGOSTIN], the IC50 in assay [2] is > 20 µM; against Transcription factor p65, 15.9 µM. Besides, in the assay with HT-29 [1], the EC50 worked out at 1.7 µM. For the same compound, the “growth inhibition (GI)” value with MCF7, with LNCaP and in the assay with HT-29 [3] was “inactive” throughout.

`COc1c(O)cc2oc3cc(O)c(CC=C(C)C)c(O)c3c(=O)c2c1CCC(C)(C)O` [GARCINONE D]: the concentration for half-maximal inhibition (IC50) was > 20 µM in assay [2] and 3.2 µM against Transcription factor p65. For the same compound, in the assay on HT-29 [1], the EC50 worked out at 2.3 µM.

Take `COc1cc2oc3cc(O)c(OC)c(CC=C(C)C)c3c(=O)c2c2c1CC(O)C(C)(C)O2` (stereo not given): the IC50 (in assay [2]; at Transcription factor p65) was > 20 µM in each case.

Regarding `CC(C)=CCc1c(O)c(CC=C(C)C)c2oc3c(O)ccc(O)c3c(=O)c2c1O` [GARTANIN], the IC50 in assay [2] is > 20 µM; against Transcription factor p65 it was 19 µM. The EC50 in the assay with HT-29 [1] was > 10 µM.
